Results gathered from unrelated publications.
Compare with care: the assays were run in different laboratories.
Cell line: HepG2
Observed: cell growth or viability

| SMILES | assay | setting | measurement | result |
| --- | --- | --- | --- | --- |
| COc1cccc(NC(=O)CN2C(=O)/C(=C/c3ccc(F)cc3)SC2=S)c1 | MTT | 10 µM | inhibition | 10.2% |
| CCn1cc(-c2nc(C)no2)c(=O)c2cc(F)c(N3CCC(CN4CCOCC4)CC3)cc21 | ATP luminescence | 48 h | EC50 | > 40 µM |
| Cc1ccc2nc(-c3ccc([N+](=O)[O-])cc3)n(Cc3ccccc3Cl)c2c1 | MTT | – | IC50 | 34.3 µM |
| CCOC(=O)c1ccc(-n2c(C)cc(/C=C/c3ccc(OCC)cc3)c(C#N)c2=O)cc1 | MTT | 100 µM, 24 h | viability | 40.7% |
| COc1ccc(NC(=O)c2c(Nc3ccccc3)sc(C(=O)NN=Cc3ccc(Cl)cc3)c2NC(C)=O)cc1 | SRB | 100 µM, 48 h | viability | 52.6% |
| Cc1cc(Nc2ccc(C(=O)N/N=C/c3nc4ccccc4[nH]3)cc2)c2cccc(O)c2n1 | MTT | 20 µM | inhibition | 46.4% |
| O=C(CN1C(=O)/C(=C/c2ccccn2)SC1=S)Nc1ccccc1 | MTT | 10 µM | inhibition | 10.2% |
| CCOC(=O)c1ccc(-n2c(-c3ccc(C)cc3)cc(-c3ccc(O)cc3)c(C#N)c2=O)cc1 | MTT | 1.56 µM, 24 h | viability | 100% |
| COc1ccc(NC(=O)c2c(Nc3ccccc3)sc(C(=O)NN=Cc3ccccc3)c2NC(C)=O)cc1 | SRB | 0.1 µM, 48 h | viability | 78.1% |
| CCOC(=O)c1ccc(NC(=O)C2=C3C(=Nc4ccccc43)NC2=O)cc1 | MTT | 25 µM, 24 h | viability | 56.3% |
| COc1ccc(-c2cc(-c3ccc4oc(=O)cc(C)c4c3O)nc(N)n2)cc1 | MTT | 2 µg/mL, 72 h | inhibition | 0% |
| COc1ccc(NC(=O)c2c(Nc3ccccc3)sc(C(=O)NN=Cc3ccc(OC)c(O)c3)c2NC(C)=O)cc1 | SRB | 10 µM, 48 h | viability | 31.6% |
| COc1cc2ncnc(Nc3ccc(F)c(Cl)c3)c2cc1NC(=O)N/N=C/c1cccn1CCN(C)C | MTT | 72 h | IC50 | 0.11 µM |
| Cc1cc(=O)oc2ccc(-c3cc(-c4cccc(Cl)c4)nc(N)n3)c(O)c12 | MTT | 128 µg/mL, 72 h | inhibition | 31% |
| COc1ccc(NC(=O)c2c(Nc3ccccc3)sc(C(=O)NN=Cc3cc(OC)c(OC)c(OC)c3)c2NC(C)=O)cc1 | SRB | 0.1 µM, 48 h | viability | 76.5% |
| O=C(CN1C(=O)/C(=C/c2ccccc2Cl)SC1=S)Nc1ccccc1 | MTT | 10 µM | inhibition | 11% |
| CCOC(=O)c1ccc(-n2c(N)c(C#N)c(CC#N)c(C#N)c2=O)cc1 | MTT | 12.5 µM, 24 h | viability | 63.6% |
| Cc1cc(=O)oc2ccc(-c3cc(-c4ccc(Br)cc4)nc(N)n3)c(O)c12 | MTT | 32 µg/mL, 72 h | inhibition | 8% |
| CCN(CC)CCCn1cccc1/C=N/NC(=O)Nc1cc2c(Nc3ccc(F)c(Cl)c3)ncnc2cc1O[C@H]1CCOC1 | MTT | 72 h | IC50 | 0.71 µM |
| O=C(CN1C(=O)/C(=C/c2ccco2)SC1=S)Nc1ccccc1 | MTT | 10 µM | inhibition | 18.6% |
| Cc1cc(=O)oc2ccc(-c3cc(-c4ccccc4)nc(N)n3)c(O)c12 | MTT | 8 µg/mL, 72 h | inhibition | 0% |
| Cc1ccc2nc(-c3ccccc3Cl)[nH]c2c1 | MTT | 48 h | IC50 | 95.6 µM |
| COc1cccc2c1C(=O)c1c(O)c3c(c(O)c1C2=O)C[C@@](O)(C(=O)CO)C[C@@H]3O[C@H]1C[C@H](N)[C@H](O)[C@H](C)O1 | MTT | 100 µM, 24 h | viability | 6.3% |
| O=C(CN1C(=O)/C(=C/c2cccc(O)c2)SC1=S)Nc1ccccc1 | MTT | 10 µM | inhibition | 5.11% |

| SMILES | assay | setting | measurement | result |
| --- | --- | --- | --- | --- |
| Cc1ccc(-c2cc(-c3ccc4oc(=O)cc(C)c4c3O)nc(N)n2)cc1 | MTT | 32 µg/mL, 72 h | inhibition | 0% |
| COc1ccc(NC(=O)c2c(Nc3ccccc3)sc(C#N)c2NC(=O)CNc2ccc([N+](=O)[O-])cc2)cc1 | SRB | 1 nM, 48 h | viability | 100% |
| Cc1ccc2nc(-c3c4ccccc4cc4ccccc34)[nH]c2c1 | MTT | 48 h | IC50 | 21.4 µM |
| Cc1cc(=O)oc2ccc(-c3cc(-c4ccc(Cl)cc4)nc(N)n3)c(O)c12 | MTT | 8 µg/mL, 72 h | inhibition | 39% |
| COc1ccc(NC(=O)c2c(Nc3ccccc3)sc(C#N)c2NC(=O)CNc2ccccc2[N+](=O)[O-])cc1 | SRB | 0.1 µM, 48 h | viability | 88.3% |
| COc1cc2ncnc(Nc3ccc(F)c(Cl)c3)c2cc1NC(=O)N/N=C/c1cccn1CCN1CCN(C)CC1 | MTT | 72 h | IC50 | 0.22 µM |
| CCn1cc(C(N)=O)c(=O)c2cc(F)c(N3CCC(C)CC3)cc21 | ATP luminescence | 48 h | EC50 | > 40 µM |
| CC(=O)O[C@H]1C(=O)[C@@]2(C)[C@H]([C@H](OC(=O)c3ccccc3)[C@]3(O)C[C@H](OC(=O)[C@H](O)[C@@H](NC(=O)c4ccccc4)c4ccccc4)C(C)=C1C3(C)C)[C@]1(OC(C)=O)CO[C@@H]1C[C@@H]2O | MTT | – | IC50 | 4.75 µM |
| COc1ccc(NC(=O)c2c(Nc3ccccc3)sc(C#N)c2NC(=O)CNc2ccccc2)cc1 | SRB | 0.1 µM, 48 h | viability | 82.4% |
| Cc1ccc2nc(-c3ccco3)n(Cc3ccccc3)c2c1 | MTT | – | IC50 | 55.5 µM |
| CCn1cc(-c2nc(C)no2)c(=O)c2cc(F)c(N3CCC(C)(C)CC3)cc21 | ATP luminescence | 48 h | EC50 | > 40 µM |
| Cc1cc(Nc2ccc(C(=O)N/N=C/c3ccccc3)cc2)c2cccc(O)c2n1 | MTT | 20 µM | inhibition | 48.9% |
| C=CCn1c(-c2ccc(Cl)cc2)nc2ccccc21 | MTT | – | IC50 | 58.9 µM |
| CCOC(=O)c1ccc(N2C(N)=C(C#N)C3(C(=O)Nc4ccccc43)C(C#N)=C2O)cc1 (centres unmarked) | MTT | 6.25 µM, 24 h | viability | 61.3% |
| CC(C)(CO)Cn1nc(-c2ccc3nc(OCC(F)(F)F)ccc3c2)c2c(N)ncnc21 | – | – | GI50 | > 10 µM |
| CCn1cc(-c2nc(C)no2)c(=O)c2cc(F)c(N3CCC(C)CC3)cc21 | ATP luminescence | 48 h | EC50 | > 40 µM |
| COc1ccc(NC(=O)c2c(Nc3ccccc3)sc(C#N)c2NC(=O)CNc2ccc(O)cc2)cc1 | SRB | 0.1 µM, 48 h | viability | 85.6% |
| CCn1cc(-c2nc(C)no2)c(=O)c2cc(F)c(N3CCC(C(C)C)CC3)cc21 | ATP luminescence | 48 h | EC50 | > 40 µM |
| C=CCn1c(-c2ccc(Cl)cc2)nc2ccc(C)cc21 | MTT | – | IC50 | 38.8 µM |
| CCCC1CCN(c2cc3c(cc2F)c(=O)c(C(=O)OCC)cn3CC)CC1 | ATP luminescence | 48 h | EC50 | > 40 µM |
| Cc1ccc2nc(-c3c(F)cccc3Cl)[nH]c2c1 | MTT | 48 h | IC50 | > 100 µM |
| COc1cccc(NC(=O)CN2C(=O)/C(=C/c3ccco3)SC2=S)c1 | MTT | 10 µM | inhibition | 5.43% |
| CC(=O)Nc1cccc(-n2c(=O)n(C3CC3)c(=O)c3c(Nc4ccc(I)cc4F)n(C)c(=O)c(C)c32)c1 | resazurin | 50 nM, 72 h | viability | 43.3% |
